# Data as given in ChEMBL document CHEMBL1139819, “Cyanopyridyl containing 1,4-dihydroindeno[1,2-c]pyrazoles as potent checkpoint kinase 1 inhibitors: improving oral biovailability” (Bioorg Med Chem Lett, 2007).
# Experiments:
# [1] = Antiproliferative activity against H1299 cells assessed as reduction in G2/M cell population by FACS assay; assay type: functional, cell-based; details: Homo sapiens, NCI-H1299
# Outline: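 Cell cycle analysis by FACS in H1299 cells. EC50 is the inhibitor concentration that halves the G2/M population induced by 500 nM doxorubicin (combo). It was also measured without doxorubicin (single).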
# HeLa = assay: Antiproliferative activity against HeLa cells assessed as […] by MTS assay; assay type: functional, cell-based; details: Homo sapiens
# Outline: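 MTS proliferation assay in HeLa cells. […] For the combination, the regression baseline was set to the inhibition given by 150 nM doxorubicin alone. The combo/single EC50 ratio indexes potentiation.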
# [2] = molecular target: T1, Serine/threonine-protein kinase Chk1 (Homo sapiens, UniProt O14757); assay: Inhibition of recombinant CHK1
# T1 sequence (O14757 whole entry): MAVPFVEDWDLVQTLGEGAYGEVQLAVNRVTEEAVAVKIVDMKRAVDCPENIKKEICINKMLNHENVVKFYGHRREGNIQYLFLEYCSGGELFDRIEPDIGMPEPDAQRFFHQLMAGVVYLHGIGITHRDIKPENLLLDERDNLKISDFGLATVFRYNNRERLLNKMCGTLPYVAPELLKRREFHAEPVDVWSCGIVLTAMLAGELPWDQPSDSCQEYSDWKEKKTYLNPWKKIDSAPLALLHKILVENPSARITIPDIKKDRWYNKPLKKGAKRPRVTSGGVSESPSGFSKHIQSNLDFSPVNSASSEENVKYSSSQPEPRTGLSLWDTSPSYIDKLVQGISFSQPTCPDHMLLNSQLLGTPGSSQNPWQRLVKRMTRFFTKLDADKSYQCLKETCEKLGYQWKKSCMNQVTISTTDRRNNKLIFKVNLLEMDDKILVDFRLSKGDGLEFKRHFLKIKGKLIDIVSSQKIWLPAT
# Outline: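 Substrate is 5 µM human biotinylated Cdc25c peptide. Buffer is 25 mM Hepes pH 7.4, 10 mM MgCl2, Triton X-100, 0.5 mM DTT. ATP at 5 µM plus 33P-ATP, with 2% DMSO. Run 30 min at room temperature, stopped with NaCl/EDTA, then 33P incorporation captured on a Flash Plate.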
# [3] = Dissociation constant, pKa of the compound; assay type: physicochemical
# [4] = AUC in mouse at 10 mg/kg, po; assay type: ADME, organism-based; design: dose 10 mg/kg, route oral; details: plasma
# Outline: (§1)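 Oral dosing in mice at 10 mg/kg. Plasma exposure read as AUC and Cmax.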
# [5] = AUC in mouse at 10 mg/kg, ip; assay type: ADME, organism-based; design: dose 10 mg/kg, route intraperitoneal; details: plasma
# Outline: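 Mice dosed intraperitoneally at 10 mg/kg. Vehicle is 2.5% EtOH, 5% Tween 80, 25% PEG400 in PBS, or for some entries 10% NMP, 20% Solutol, 70% PBS. Plasma exposure is given as AUC.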
# [6] = Half life in mouse at 3.0 mg/kg, iv; assay type: ADME, organism-based; design: dose 3 mg/kg, route intravenous; details: in vivo
# [7] = Oral bioavailability in mouse at 10 mg/kg; assay type: ADME, organism-based; details: in vivo
# Mus musculus = assay: AUC in mouse at 3.0 mg/kg, iv; assay type: ADME, organism-based, Plasma; design: dose 3 mg/kg, route intravenous; details: in vivo
# [8] = Cmax in mouse at 10 mg/kg, po; assay type: ADME, organism-based; design: dose 10 mg/kg, route oral; details: in vivo; outline: as §1
# [9] = Volume of distribution in mouse at 3.0 mg/kg, iv; assay type: ADME, organism-based; design: dose 3 mg/kg, route intravenous; details: in vivo
# [10] = AUC in Nu/Nu mouse at 25 mg/kg/day, po in phosal; assay type: ADME, organism-based; design: route oral; details: plasma
# Outline: (§2)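 Oral dosing in Nu/Nu mice at 10, 25 or 50 mkd in one of two vehicles, NMP or Phosal.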
# [11] = AUC in Nu/Nu mouse at 50 mg/kg/day, po in phosal; assay type: ADME, organism-based; design: route oral; details: plasma; outline: as §2
# [12] = AUC in Nu/Nu mouse at 25 mg/kg/day, po in NMP; assay type: ADME, organism-based; design: route oral; details: plasma; outline: as §2
# [13] = AUC in Nu/Nu mouse at 10 mg/kg/day, po in phosal; assay type: ADME, organism-based; design: route oral; details: plasma; outline: as §2
# [14] = AUC in Nu/Nu mouse at 10 mg/kg/day, po in NMP; assay type: ADME, organism-based; design: route oral; details: plasma; outline: as §2
# [15] = AUC in Nu/Nu mouse at 50 mg/kg/day, po in NMP; assay type: ADME, organism-based; design: route oral; details: plasma; outline: as §2
SMILES,EC50 (HeLa) [nM],IC50 [2] [nM],pKa [3],AUC [5] [ng·h/mL],further results
COc1cc2c(cc1OC)-c1n[nH]c(-c3ccc(-c4ccc(O)cc4)cc3)c1C2,> 59000,–,–,–,EC50 [1]: > 10000 nM
COc1cc2c(cc1OCCN1CCOCC1)Cc1c(-c3ccc(C#N)nc3)n[nH]c1-2,–,3.8,–,–,–
COc1cc2c(cc1OCCO)Cc1c(-c3ccc(C#N)nc3)n[nH]c1-2,–,3.1,–,300,–
COc1cc2c(cc1OCCN1CCOCC1)-c1[nH]nc(-c3ccc(C#N)nc3)c1C2,–,3,–,930,–
N#Cc1ccc(-c2n[nH]c3c2Cc2ccc(OCCCN4CCOCC4)cc2-3)cn1,> 59000,3.2,–,2600,half-life [6]: 1.4 h; AUC [4]: 3000 ng·h/mL; bioavailability [7]: 44%; AUC (Mus musculus): 2000 ng·h/mL; Cmax [8]: 660 nM; Vd [9]: 7.6 L/kg
N#Cc1ccc(-c2n[nH]c3c2Cc2ccc(OCCCc4cccs4)cc2-3)cn1,> 59000,52,1.6,–,–
Cc1ncsc1CCOc1ccc2c(c1)-c1[nH]nc(-c3ccc(C#N)nc3)c1C2,7600,6.4,3.3,–,–
N#Cc1ccc(-c2n[nH]c3c2Cc2ccc(NCCN4CCOCC4)cc2-3)cn1,> 59000,7,–,–,–
N#Cc1ccc(-c2n[nH]c3c2Cc2ccc(NC(=O)CCN4CCOCC4)cc2-3)cn1,33000,16,–,–,–
N#Cc1ccc(-c2n[nH]c3c2Cc2ccc(OCCN4CCOCC4)cc2-3)cn1,> 59000,–,5.7,5700,–
N#Cc1ccc(-c2n[nH]c3c2Cc2cc(OCCCN4CCOCC4)ccc2-3)cn1,> 59000,6.4,–,–,–
COc1cc2c(cc1OC)-c1[nH]nc(-c3ccc(C#N)nc3)c1C2,> 59000,–,–,–,EC50 [1]: > 10000 nM
N#Cc1ccc(-c2n[nH]c3c2Cc2cc(OCCN4CCOCC4)ccc2-3)cn1,> 59000,6.5,–,–,–
COc1cc2c(cc1OCc1ccccn1)Cc1c(-c3ccc(C#N)nc3)n[nH]c1-2,–,3.7,–,470,–

# Continued, in another order:
EC50 (HeLa) [nM],IC50 [2] [nM],pKa [3],AUC [5] [ng·h/mL],SMILES,further results
5400,0.92,9.1,–,N#Cc1ccc(-c2n[nH]c3c2Cc2ccc(OCCCN4CCCOCC4)cc2-3)cn1,AUC [4]: 31 ng·h/mL
4000,2.6,9.1,–,N#Cc1ccc(-c2n[nH]c3c2Cc2ccc(OCCCN4CCCCC4)cc2-3)cn1,–
2700,1,11,–,N#Cc1ccc(-c2n[nH]c3c2Cc2ccc(OCCCC4CCNCC4)cc2-3)cn1,–
–,1.1,–,–,COc1cc2c(cc1OCCc1scnc1C)-c1[nH]nc(-c3ccc(C#N)nc3)c1C2,–
8100,1.4,–,–,N#Cc1ccc(-c2n[nH]c3c2Cc2ccc(OCCCCCN4CCOCC4)cc2-3)cn1,–
33000,1.5,6.9,2200,CC(=O)N1CCN(CCCCOc2ccc3c(c2)-c2[nH]nc(-c4ccc(C#N)nc4)c2C3)CC1,–
9700,1.2,–,–,N#Cc1ccc(-c2n[nH]c3c2Cc2ccc(CCCCN4CCOCC4)cc2-3)cn1,–
> 59000,1.1,7.2,–,N#Cc1ccc(-c2n[nH]c3c2Cc2ccc(OCCCn4ccnc4)cc2-3)cn1,–
6200,1.5,9.1,–,CN1CCN(CCCOc2ccc3c(c2)-c2[nH]nc(-c4ccc(C#N)nc4)c2C3)CC1,–
21000,0.75,–,10400,N#Cc1ccc(-c2n[nH]c3c2Cc2ccc(OCCCCN4CCOCC4)cc2-3)cn1,AUC [10]: 15000 ng·h/mL; half-life [6]: 1.4 h; AUC [11]: 32000 ng·h/mL; AUC [12]: 12000 ng·h/mL; AUC [4]: > 3300 ng·h/mL; bioavailability [7]: > 50%; AUC [13]: 5000 ng·h/mL; AUC (Mus musculus): 2100 ng·h/mL; AUC [14]: 6000 ng·h/mL; Cmax [8]: 770 nM; AUC [15]: 25000 ng·h/mL; Vd [9]: 6.9 L/kg
–,2.5,–,–,COc1cc2c(cc1OCCc1scnc1C)Cc1c(-c3ccc(C#N)nc3)n[nH]c1-2,–
–,2.6,–,–,COc1cc2c(cc1OCCO)-c1[nH]nc(-c3ccc(C#N)nc3)c1C2,–
29000,1.8,6.1,1700,N#Cc1ccc(-c2n[nH]c3c2Cc2ccc(OCCOCCN4CCOCC4)cc2-3)cn1,–
> 52000,1,6.1,3000,C[C@@H]1CN(CCCOc2ccc3c(c2)-c2[nH]nc(-c4ccc(C#N)nc4)c2C3)C[C@H](C)O1,–
